Data set [1] deals with long chain fatty acyl-CoA synthetase (ACSL). Put plainly: Inhibition of ACSL activity in solubilized brain endothelial bEND3 cells. It counts as biochemical.
The test system of data set [2] is ACSL in bEND3 brain endothelial cells. Nature of the data set: In situ [14C]-palmitate incorporation into extractable lipids of bEND3 cells. It counts as cell-based. To be noted: for Potency ratio (rank order) for inhibition of [14C]-palmitate incorporation into extractable lipids: triacsin C at 1.5 μM, all other compounds at 15 μM; for Inhibition of [14C]-palmitate incorporation into extractable lipids: compounds at 15 μM, Figure 3A. The method, boiled down:
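bEND3 brain endothelial cells incubated with [14C]-palmitate, with test compounds at 15 μM or the reference ACSL inhibitor at 1.5 μM. Radioactivity measured in extractable lipid (fmoles [14C]-palmitate/μg lipid), aqueous fraction and media; total recovery summed from lipid, aqueous and media. Compared to untreated controls by one-way ANOVA with Dunnett's t test; n = 3–9 independent experiments.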

The subject of data set [3] is leukocyte recruitment (rolling, adhesion, extravasation). Nature of the data set: L-NAME induced leukocyte recruitment in post-capillary venules of the mesentery. To be noted: 120 minutes; for Inhibition of leukocyte rolling, adhesion and extravasation: 5 or 50 μM compound 1, 50 μM compound 9. It counts as in vivo.
The test system is the same in data set [4]. Conditions: 5μM; cited from earlier work.
For data set [5] the following is noted: aqueous; no reference given; cited from earlier work.
Another data set deals with rotavirus. Conditions: cited from earlier work.

As to `CCC/C=C/C/C=C/C=C/C=N/NN=O` [Triacsin C, reference compound], in data set [1], the “Times more potent than compound 3” value is given as “about 10 times”. The “Potency ratio (rank order) for inhibition of [14C]-palmitate incorporation into extractable lipids” value in data set [2] is on record as “triacsin C > 3 > 1 > 4 > 9 = 7 > 2”. Moreover, the “Rolling, adhesion and extravasation rates / recruitment” value in data set [3] (5 μM) is “not different from each other nor were they different from vehicle alone”. Besides, the “Neutrophil recruitment in a model of ischemia” value in data set [4] is recorded as “virtually abolished neutrophil recruitment”.

As for `C=CCCCCCCCCCNc1ccc(C(=O)O)c(O)c1` [Compound 4], in data set [2], the “Inhibition of [14C]-palmitate incorporation into extractable lipids” value is reported as “significant inhibition” and the “Potency ratio (rank order) for inhibition of [14C]-palmitate incorporation into extractable lipids” value is recorded as “triacsin C > 3 > 1 > 4 > 9 = 7 > 2”.

On to `CCCCCCCCCCCCCCCC(=O)SCCNC(=O)CCNC(=O)[C@H](O)C(C)(C)COP(=O)(O)OP(=O)(O)OC[C@H]1O[C@@H](n2cnc3c(N)ncnc32)[C@H](O)[C@@H]1OP(=O)(O)O` [palmitoyl CoA], for which, in data set [5], the Water solubility result is “about 1.74 g/L”.

In the case of `CCC/C=C/C/C=C/C=C/CNN1CCCS1(=O)=O` [Compound 8], the “Folds less active compared with compound 3” value in data set [1] was over 30 folds.

Regarding `CCC/C=C/C/C=C/C=N/N1CCCS1(=O)=O` [Compound 2], the “Folds less active compared with compound 3” value in data set [1] is given as over 30 folds. In data set [2], the “Potency ratio (rank order) for inhibition of [14C]-palmitate incorporation into extractable lipids” value was “triacsin C > 3 > 1 > 4 > 9 = 7 > 2”.

As to `CCC/C=C/C/C=C/C=C/CNc1ccc(C(=O)O)cc1` [Compound 1], the “Potency relative to triacsin C in the ACSL assay” value in data set [1] was “one-tenth as potent as triacsin C”. Besides, the “Inhibition of [14C]-palmitate incorporation into extractable lipids” value in data set [2] is given as “significant inhibition”. Moreover, the “Potency ratio (rank order) for inhibition of [14C]-palmitate incorporation into extractable lipids” value in data set [2] is “triacsin C > 3 > 1 > 4 > 9 = 7 > 2”. Besides, the “Rolling, adhesion and extravasation rates / recruitment” value in data set [3] (5 μM) was “inhibited the recruitment to about half the extent as at 50 μm”; in data set [3] (50 μM) it was “not different from each other nor were they different from vehicle alone”. In addition, the “Inhibition of leukocyte rolling, adhesion and extravasation” value in data set [3] was “significantly inhibited rolling, adhesion, and extravasation”. The “Potency relative to triacsin C as inhibitor of rotavirus replication” value in the data set on rotavirus was “at least twice as potent as triacsin C”.

As for `C=CCCCCCCCCCNc1ccc(C(=O)O)cc1` [Compound 3], in data set [2], the “Inhibition of [14C]-palmitate incorporation into extractable lipids” value is on record as “significant inhibition” and the “Potency ratio (rank order) for inhibition of [14C]-palmitate incorporation into extractable lipids” value is listed as “triacsin C > 3 > 1 > 4 > 9 = 7 > 2”.

`CCC/C=C/C/C=C/CN(O)/N=N/c1ccc(C(=O)O)cc1` [Compound 7]: in data set [2], the “Inhibition of [14C]-palmitate incorporation into extractable lipids” value is “significant inhibition” and the “Potency ratio (rank order) for inhibition of [14C]-palmitate incorporation into extractable lipids” value is listed as “triacsin C > 3 > 1 > 4 > 9 = 7 > 2”.

Consider `C=CCCCCCCCCCNO` [Compound 9], for which, in data set [2], the “Inhibition of [14C]-palmitate incorporation into extractable lipids” value is on record as “significant inhibition” and the “Potency ratio (rank order) for inhibition of [14C]-palmitate incorporation into extractable lipids” value was “triacsin C > 3 > 1 > 4 > 9 = 7 > 2”. Besides, in data set [3] (50 μM), the “Rolling, adhesion and extravasation rates / recruitment” value is “about as effective as compound 1 at 5 μM”. The “Inhibition of leukocyte rolling, adhesion and extravasation” value in data set [3] was “significantly inhibited rolling, adhesion, and extravasation”.

Values taken from paper PMC3963287 (Bioorganic & medicinal chemistry letters, 2014).
